The nature of assay [1]: Displacement of [3H]bradykinin from bradykinin receptor in guinea pig ileal membrane. The assay is classed as cell membranes, Cavia porcellus. A general note: Displacement assays read how much labelled ligand stays bound in the presence of the test substance.
A further assay deals with SV-T2. Put plainly: Binding affinity for bradykinin receptor of SV-T2 fibroblasts. The assay is classed as functional, cell-based. To be noted: Mus musculus, read-out: pA2 (converted). Put shortly: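 Functional antagonism measured as pA2 against bradykinin-stimulated prostaglandin synthesis in SV-T2 fibroblasts, which express only B2 bradykinin receptors. Agonist activity was also checked in the same cells at concentrations up to 10 µM.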

Assay [2] in a line: Displacement of [3H]bradykinin from bradykinin receptor of guinea pig ileal membrane; Inactive. Further details: species or system Cavia porcellus; call rule not given here.

As a reminder, the Ki is a dissociation constant, usually derived from enzyme kinetics or from competition with a known ligand. A low value points to a stronger hold on the target. Turning to `NC(N)=NCCC[C@@H](N)C(=O)N[C@@H](CCCN=C(N)N)C(=O)N1CCC[C@H]1C(=O)N1C[C@@H](O)C[C@H]1C(=O)NCC(=O)N[C@@H](Cc1cccs1)C(=O)N[C@@H](CO)C(=O)N1Cc2ccccc2C[C@@H]1C(=O)N1Cc2ccccc2C[C@H]1C(=O)N[C@@H](CCCN=C(N)N)C(=O)O`, the affinity in assay [1] corresponds to a Ki of 0.381 nM. The Kb with SV-T2 is 0.794 nM.

The compound `NC(N)=NCCC[C@@H](N)C(=O)N[C@@H](CCCN=C(N)N)C(=O)N1CCC[C@H]1C(=O)N1C[C@@H](O)C[C@H]1C(=O)NCC(=O)N[C@@H](Cc1cccs1)C(=O)N[C@@H](CO)C(=O)N1Cc2ccccc2C[C@@H]1C(=O)N1Cc2ccccc2C[C@@H]1C(=O)N[C@@H](CCCN=C(N)N)C(=O)O` came in with a Ki in assay [1] of 571 nM. Besides, the Kb with SV-T2 is 2510 nM.

`NC(N)=NCCC[C@@H](N)C(=O)N[C@@H](CCCN=C(N)N)C(=O)N1CCC[C@H]1C(=O)N1C[C@@H](O)C[C@H]1C(=O)NCC(=O)N[C@@H](Cc1cccs1)C(=O)N[C@@H](CO)C(=O)N1Cc2ccccc2C[C@@H]1C(=O)N1C2CCCC2C[C@H]1C(=O)N[C@@H](CCCN=C(N)N)C(=O)O` (stereo partly specified) yielded a Ki in assay [1] of 0.176 nM. Further, the Kb in the assay with SV-T2 was 0.398 nM.

Turning to `NC(N)=NCCC[C@@H](N)C(=O)N[C@@H](CCCN=C(N)N)C(=O)N1CCC[C@H]1C(=O)N1C[C@@H](O)C[C@H]1C(=O)NCC(=O)N[C@@H](Cc1cccs1)C(=O)N[C@H]1CSSC[C@@H](C(=O)O)NC(=O)[C@H](CCCN=C(N)N)NC(=O)[C@H](Cc2ccccc2)NC(=O)[C@H]2Cc3ccccc3CN2C1=O`, the Ki entry in assay [2] was “Not Active”.

Compound `NC(N)=NCCC[C@@H](N)C(=O)N[C@@H](CCCN=C(N)N)C(=O)N1CCC[C@H]1C(=O)N1C[C@@H](O)C[C@H]1C(=O)NCC(=O)N[C@@H](Cc1cccs1)C(=O)N[C@H]1CSSC[C@@H](C(=O)N[C@@H](CCCN=C(N)N)C(=O)O)NC(=O)[C@H](Cc2ccccc2)NC(=O)[C@@H](Cc2ccccc2)NC1=O` had a Ki in assay [1] of 876 nM. The Kb in the assay on SV-T2 is 3980 nM.

`NC(N)=NCCC[C@@H](N)C(=O)N[C@@H](CCCN=C(N)N)C(=O)N1CCC[C@H]1C(=O)N1C[C@H](O)C[C@H]1C(=O)NCC(=O)N[C@@H](Cc1ccccc1)C(=O)N[C@@H](CO)C(=O)N[C@H](Cc1ccccc1)C(=O)N[C@@H](Cc1ccccc1)C(=O)N[C@@H](CCCN=C(N)N)C(=O)O` gave a Ki in assay [1] of 26.8 nM. Also, the Kb in the assay on SV-T2 is 6.31 nM.

(Values after ChEMBL document CHEMBL1125638, “Design and conformational analysis of several highly potent bradykinin receptor antagonists” (J Med Chem, 1991).)
